Reference: paper PMC2164977 (The Journal of Cell Biology, 1999)
Each block holds one compound with its values, some of them ahead of it. Non-standard residues stand in square brackets, D forms with d. Residues, ends and D or L forms follow the SMILES beside them. *: point of attachment. Sta = CC(C)C[C@H](N)[C@@H](O)CC(=O)O; Isovaleryl = CC(C)CC(=O)*

Key:
[1] = test system: degradation activity of chloroplast extract (ATP-dependent, soluble metallopeptidase activity); experiment: Degradation assay with chloroplast extract; assay type: biochemical; details: for effect on subfragment degradation in chloroplast extract: 30 min incubation, not shown
[2] = target: SPP in chloroplast extract (Pisum sativum, UniProt Q40983); experiment: Conversion of transit peptide to subfragment in chloroplast extract; assay type: biochemical
Sequence of SPP in chloroplast extract (Q40983 143-1257): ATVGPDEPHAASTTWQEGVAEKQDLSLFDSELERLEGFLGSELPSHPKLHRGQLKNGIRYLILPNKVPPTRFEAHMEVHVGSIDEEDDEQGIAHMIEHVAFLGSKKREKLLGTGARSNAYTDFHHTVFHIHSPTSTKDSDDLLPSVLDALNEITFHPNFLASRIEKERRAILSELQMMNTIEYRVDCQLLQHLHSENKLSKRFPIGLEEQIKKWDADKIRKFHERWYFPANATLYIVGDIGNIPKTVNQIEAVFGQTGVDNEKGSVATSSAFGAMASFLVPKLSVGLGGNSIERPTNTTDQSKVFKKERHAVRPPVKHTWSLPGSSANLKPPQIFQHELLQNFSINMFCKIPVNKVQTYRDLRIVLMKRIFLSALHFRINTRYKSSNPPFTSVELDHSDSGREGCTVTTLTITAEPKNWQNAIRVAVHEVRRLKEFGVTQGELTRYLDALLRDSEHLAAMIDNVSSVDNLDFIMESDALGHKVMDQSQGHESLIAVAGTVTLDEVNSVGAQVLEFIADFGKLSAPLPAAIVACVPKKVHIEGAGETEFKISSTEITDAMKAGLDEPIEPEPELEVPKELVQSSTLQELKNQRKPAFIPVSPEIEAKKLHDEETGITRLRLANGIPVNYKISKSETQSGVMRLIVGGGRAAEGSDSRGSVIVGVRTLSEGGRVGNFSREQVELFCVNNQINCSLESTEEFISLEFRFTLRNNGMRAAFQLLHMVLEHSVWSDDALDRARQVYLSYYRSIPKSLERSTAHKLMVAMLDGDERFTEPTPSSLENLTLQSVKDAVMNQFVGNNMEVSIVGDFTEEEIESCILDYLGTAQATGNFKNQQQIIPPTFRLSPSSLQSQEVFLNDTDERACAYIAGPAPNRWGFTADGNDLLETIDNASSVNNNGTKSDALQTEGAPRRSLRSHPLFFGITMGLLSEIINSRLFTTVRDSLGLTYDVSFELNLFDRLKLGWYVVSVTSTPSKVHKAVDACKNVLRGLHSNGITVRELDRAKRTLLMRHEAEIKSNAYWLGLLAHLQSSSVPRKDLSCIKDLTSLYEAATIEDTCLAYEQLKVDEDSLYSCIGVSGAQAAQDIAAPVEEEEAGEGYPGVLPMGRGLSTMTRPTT
Procedure, shortened: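 [35S]methionine-labeled FD transit peptide is made by 3 min cleavage of preFD on immobilized SPP, then frozen, cleared and dialyzed. It is incubated with chloroplast extract (1:1) in 25 mM Hepes-KOH pH 7.5 at 24°C for 30 min with 1,10-phenanthroline at 0.1–10 mM. Percent substrate remaining is quantified by tricine SDS-PAGE.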

[3] = target: T1, stromal processing peptidase (SPP) (Pisum sativum, UniProt Q40983); experiment: Processing and transit peptide trimming by recombinant SPP; assay type: biochemical; details: not shown
T1 sequence (Q40983 143-1257): as above
Procedure, shortened: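 Time courses use reticulocyte-translated [35S]methionine precursors with biotin-tagged recombinant SPP (IPTG-induced E. coli, 30°C) bound to streptavidin magnetic beads. Reactions run in 25 mM Hepes-KOH pH 7.5, 2 mM PMSF, at 24°C, and are stopped by boiling in loading buffer. For preFD and preHSP21, 5 mM 1,10-phenanthroline is added at 2 or 5 min. Products are resolved by tricine SDS-PAGE and autoradiography.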

[4] = target: T1, stromal processing peptidase (SPP); details: 10 mM NEM in binding assay; data not shown
Procedure, shortened: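 Recombinant biotin-tagged SPP from E. coli extract is captured on streptavidin magnetic beads. It is incubated 5 min at 24°C in 25 mM Hepes-KOH pH 7.5 with dialyzed [35S]methionine-labeled FD transit peptide or subfragment. Beads are washed twice in buffer, then eluted once with NaCl (0–1,000 mM), and the remaining material is released by boiling. Tricine SDS-PAGE, autoradiography and PhosphorImager quantification follow.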

[5] = test system: nonspecific protease activity in rabbit reticulocyte lysate; experiment: Nonspecific protease activity of the reticulocyte lysate; assay type: biochemical; details: 2 mM PMSF, supernatant of preHSP21 processing reaction, 1 h at 24°C
Procedure, shortened: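 To check lysate protease, [35S]methionine-labeled preHSP21 from reticulocyte lysate is processed 30 min at 24°C by bead-immobilized SPP. The supernatant holding the transit peptide subfragment is removed and incubated 1 h at 24°C, without inhibitor or with 2 mM PMSF. Remaining subfragment is read out.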

FD transit peptide subfragment remaining after 30 min in chloroplast extract ([1]; 1 mM 1,10-phenanthroline, 24°C): 86%
effect on degradation of the subfragment in chloroplast extract ([1]; 5 mM 1,10-phenanthroline, 30 min): inhibited
degradation of FD transit peptide subfragment in chloroplast extract ([1]; 10 mM 1,10-phenanthroline, 30 min, 24°C): no degradation
FD transit peptide left after 30 min in chloroplast extract ([2]; 1 mM 1,10-phenanthroline, 24°C): 16%
FD transit peptide remaining after 30 min in chloroplast extract ([2]; 10 mM 1,10-phenanthroline, 24°C): 80%
sensitivity of SPP relative to the degradation activity ([2]; SPP less sensitive than degradation activity): about tenfold
Compound: c1cnc2c(c1)ccc1cccnc12 [1,10-phenanthroline]

Compound: CC(C)C[C@H](NC(=O)[C@H]1O[C@@H]1C(=O)O)C(=O)NCCCCN=C(N)N [E64]
effect on subfragment degradation in chloroplast extract ([1]; 100 μM inhibitor): None of these inhibitors significantly decreased

effect on SPP cleavage of precursors [3]: inhibited
effect on interaction between SPP and FD transit peptide [4]: disrupted the interaction
Compound: CCN1C(=O)C=CC1=O [NEM, N-ethylmaleimide]
effect on subfragment degradation in chloroplast extract ([1]; 10 mM inhibitor): None of these inhibitors significantly decreased

Compound: O=S(=O)(F)Cc1ccccc1 [PMSF]
HSP21 transit peptide subfragment remaining [5]: ~90%
effect on subfragment degradation in chloroplast extract ([1]; 10 mM inhibitor): None of these inhibitors significantly decreased

Compound: CC(C)CC(=O)N[C@H](C(=O)N[C@H](C(=O)N[C@@H](CC(C)C)[C@@H](O)CC(=O)N[C@@H](C)C(=O)N[C@@H](CC(C)C)[C@@H](O)CC(=O)O)C(C)C)C(C)C [pepstatin] (Isovaleryl-VV[Sta]A[Sta]-OH)
effect on subfragment degradation in chloroplast extract ([1]; 100 μM inhibitor): None of these inhibitors significantly decreased
